# Measured values published in ChEMBL document CHEMBL2311328, “Molecular docking and synthesis of novel quinazoline analogues as inhibitors of transcription factors NF-κB activation and their anti-cancer activities” (2013).
# Calls of active or inactive are those of the source. No cut-off for these calls is given here.
# Experiments:
# [1] = system: HepG2; experiment: Inhibition of TNFalpha-induced NFkappaB (unknown origin)-dependent transcriptional activity expressed in human HepG2 cells at 1 uM incubated for 1 hr prior to TNFalpha induction measured after 6 hrs by dual-luciferase reporter gene assay; format: cell-based
# In short: (§1)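 HepG2 cells in DMEM with 10% FBS were lipofectamine-transfected with 10 ng/well pGL4.32 NF-κB-Luc plus Renilla control. Compound in DMSO was given in fresh medium for 1 h at 37 °C, then TNFα (final 20 ng/ml) for 6 h. Cells were lysed in passive lysis buffer. Firefly light units were normalized to Renilla; one-way ANOVA.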
# [2] = system: HepG2; experiment: Cytotoxicity against human HepG2 cells assessed as cellular growth at 50 uM incubated for 1 hr prior to TNF alpha stimulation measured after 48 hrs by SRB assay; format: functional
# In short: (§2)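 HepG2 cells in DMEM with 10% FBS and penicillin/streptomycin were allowed to adhere 24 h, and a T0 plate was fixed. Compound was given for 1 h at 37 °C, with or without 20 ng/ml TNFα, then 48 h more. Cells were stained with 0.4% SRB for 30 min at RT, washed in 1% acetic acid, and solubilized in 10 mM Tris. OD read at 515 nm; one-way ANOVA.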
# [3] = system: HepG2; experiment: Cytotoxicity against human HepG2 cells assessed as cellular growth at 50 uM after 48 hrs by SRB assay in absence of TNFalpha; format: functional; in short: as §2
# [4] = system: SNB-19; experiment: Cytotoxicity against human SNB19 cells after 48 hrs by SRB assay; format: functional; conditions: SNB-19, 48 h
# In short: (§3)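 Screened by the NCI Developmental Therapeutics Program in dose-response format. GI50 was determined by the sulforhodamine B protocol.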
# [5] = system: SN12C; experiment: Cytotoxicity against human SN12C cells after 48 hrs by SRB assay; format: functional; in short: as §3
# [6] = system: HCT-15; experiment: Cytotoxicity against human HCT15 cells after 48 hrs by SRB assay; format: functional; conditions: HCT-15, 48 h; in short: as §3
# [7] = Cytotoxicity against human NCI-ADR-RES cells after 48 hrs by SRB assay; format: functional; in short: as §3
# [8] = system: KM12; experiment: Cytotoxicity against human KM12 cells after 48 hrs by SRB assay; format: functional; conditions: KM12, 48 h; in short: as §3
# [9] = system: IGROV-1; experiment: Cytotoxicity against human IGROV1 cells after 48 hrs by SRB assay; format: functional; conditions: IGROV-1, 48 h; in short: as §3
# [10] = system: PC-3; experiment: Cytotoxicity against human PC3 cells after 48 hrs by SRB assay; format: functional; conditions: PC-3, 48 h; in short: as §3
# [11] = system: A498; experiment: Cytotoxicity against human A498 cells after 48 hrs by SRB assay; format: functional; conditions: A498, 48 h; in short: as §3
# [12] = system: UACC-257; experiment: Cytotoxicity against human UACC257 cells after 48 hrs by SRB assay; format: functional; conditions: UACC-257, 48 h; in short: as §3
# [13] = system: TK-10; experiment: Cytotoxicity against human TK10 cells after 48 hrs by SRB assay; format: functional; conditions: TK-10, 48 h; in short: as §3
# [14] = system: T47D; experiment: Cytotoxicity against human T47D cells after 48 hrs by SRB assay; format: functional; in short: as §3
# [15] = system: UO-31; experiment: Cytotoxicity against human UO31 cells after 48 hrs by SRB assay; format: functional; conditions: UO-31, 48 h; in short: as §3
# [16] = system: OVCAR-8; experiment: Cytotoxicity against human OVCAR8 cells after 48 hrs by SRB assay; format: functional; conditions: OVCAR-8, 48 h; in short: as §3
# [17] = system: DU-145; experiment: Cytotoxicity against human DU145 cells after 48 hrs by SRB assay; format: functional; conditions: DU-145, 48 h; in short: as §3
# [18] = system: SF-268; experiment: Cytotoxicity against human SF268 cells after 48 hrs by SRB assay; format: functional; conditions: SF-268, 48 h; in short: as §3
# [19] = system: SW-620; experiment: Cytotoxicity against human SW620 cells after 48 hrs by SRB assay; format: functional; conditions: SW-620, 48 h; in short: as §3
# [20] = system: MCF7; experiment: Cytotoxicity against human MCF7 cells after 48 hrs by SRB assay; format: functional; conditions: MCF7, 48 h; in short: as §3
# [21] = system: Malme-3M; experiment: Cytotoxicity against human MALME-3M cells after 48 hrs by SRB assay; format: functional; in short: as §3
# [22] = system: HCT-116; experiment: Cytotoxicity against human HCT116 cells after 48 hrs by SRB assay; format: functional; conditions: HCT-116, 48 h; in short: as §3
# [23] = system: UACC-62; experiment: Cytotoxicity against human UACC62 cells after 48 hrs by SRB assay; format: functional; conditions: UACC-62, 48 h; in short: as §3
# [24] = system: SF-539; experiment: Cytotoxicity against human SF539 cells after 48 hrs by SRB assay; format: functional; conditions: SF-539, 48 h; in short: as §3
# [25] = system: SF-295; experiment: Cytotoxicity against human SF295 cells after 48 hrs by SRB assay; format: functional; conditions: SF-295, 48 h; in short: as §3
# [26] = system: OVCAR-3; experiment: Cytotoxicity against human OVCAR3 cells after 48 hrs by SRB assay; format: functional; conditions: OVCAR-3, 48 h; in short: as §3
# [27] = system: SK-MEL-2; experiment: Cytotoxicity against human SK-MEL-2 cells after 48 hrs by SRB assay; format: functional; conditions: SK-MEL-2, 48 h; in short: as §3
# [28] = system: CAKI-1; experiment: Cytotoxicity against human Caki1 cells after 48 hrs by SRB assay; format: functional; conditions: CAKI-1, 48 h; in short: as §3
# [29] = system: EKVX; experiment: Induction of apoptosis in TNFalpha-stimulated human EKVX cells at 1 uM incubated for 1 hr prior to TNFalpha stimulation measured after 18 hrs by TUNEL assay; format: functional, cell-based
# In short: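 EKVX cells in RPMI 1640 with 10% FBS were grown on glass coverslips. Compound was given for 1 h at 37 °C, then 20 ng/ml TNFα for 18 h. Cells were fixed in 3.7% paraformaldehyde, treated with proteinase K for 30 min, then TUNEL-labelled with streptavidin-fluorescein plus DAPI. Scored by fluorescence microscopy.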
# [30] = system: SK-MEL-28; experiment: Cytotoxicity against human SK-MEL-28 cells after 48 hrs by SRB assay; format: functional; conditions: SK-MEL-28, 48 h; in short: as §3
# [31] = system: 786-0; experiment: Cytotoxicity against human 786-0 cells after 48 hrs by SRB assay; format: functional; conditions: 786-0, 48 h; in short: as §3
# [32] = system: BT-549; experiment: Cytotoxicity against human BT549 cells after 48 hrs by SRB assay; format: functional; conditions: BT-549, 48 h; in short: as §3
# [33] = system: LOX IMVI; experiment: Cytotoxicity against human LOXIMVI cells after 48 hrs by SRB assay; format: functional; in short: as §3
# [34] = system: COLO 205; experiment: Cytotoxicity against human COLO205 cells after 48 hrs by SRB assay; format: functional; conditions: COLO 205, 48 h; in short: as §3
# [35] = system: U-251; experiment: Cytotoxicity against human U251 cells after 48 hrs by SRB assay; format: functional; conditions: U-251, 48 h; in short: as §3
# [36] = system: HCC 2998; experiment: Cytotoxicity against human HCC2998 cells after 48 hrs by SRB assay; format: functional; conditions: HCC 2998, 48 h; in short: as §3
# [37] = system: M14; experiment: Cytotoxicity against human M14 cells after 48 hrs by SRB assay; format: functional; conditions: M14, 48 h; in short: as §3
# [38] = system: RXF 393; experiment: Cytotoxicity against human RXF393 cells after 48 hrs by SRB assay; format: functional; conditions: RXF 393, 48 h; in short: as §3
# [39] = Cytotoxicity against human SKOC3 cells after 48 hrs by SRB assay; format: functional; conditions: SKOC3, 48 h; in short: as §3
# [40] = system: MDA-MB-231; experiment: Cytotoxicity against human MDA-MB-231 cells after 48 hrs by SRB assay; format: functional; conditions: MDA-MB-231, 48 h; in short: as §3
# [41] = system: OVCAR-4; experiment: Cytotoxicity against human OVCAR4 cells after 48 hrs by SRB assay; format: functional; conditions: OVCAR-4, 48 h; in short: as §3
# [42] = system: Hs-578T; experiment: Cytotoxicity against human Hs578T cells after 48 hrs by SRB assay; format: functional; in short: as §3
# [43] = system: HepG2; experiment: Inhibition of TNFalpha-induced NFkappaB (unknown origin)-dependent transcriptional activity expressed in human HepG2 cells at 0.1 to 10 uM incubated for 1 hr prior to TNFalpha induction measured after 6 hrs by dual-luciferase reporter gene assay; format: cell-based; in short: as §1
# [44] = system: MDA-MB-435; experiment: Cytotoxicity against human MDA-MB-435 cells after 48 hrs by SRB assay; format: functional; conditions: MDA-MB-435, 48 h; in short: as §3
# [45] = system: SNB-75; experiment: Cytotoxicity against human SNB75 cells after 48 hrs by SRB assay; format: functional; conditions: SNB-75, 48 h; in short: as §3
compound,measurement,setting,value
c1ccc(-c2nc(NCCc3ccc4c(c3)OCO4)c3ccccc3n2)cc1,inhibition,[1],Active
same,Activity,[2],-46.8%
same,Activity,[3],-30.7%
Oc1ccc(CN2CCN(c3nc(-c4ccccc4)nc4ccccc34)CC2)cc1,inhibition,[1],Active
same,Activity,[2],-49.1%
same,Activity,[3],-37.6%
c1ccc(CN2CCN(c3ncnc4ccccc34)CC2)cc1,inhibition,[1],Active
same,Activity,[2],-17.6%
same,Activity,[3],-16.7%
Oc1ccc(CN2CCN(c3ncnc4ccccc34)CC2)cc1,inhibition,[1],Active
same,Activity,[2],-13.3%
same,Activity,[3],-5.3%
Oc1ccc(Br)cc1CN1CCN(c2ncnc3ccccc23)CC1,inhibition,[1],Active
same,Activity,[2],-29.9%
same,Activity,[3],-22%
c1ccc2c(NCCc3ccc4c(c3)OCO4)ncnc2c1,inhibition,[1],Active
same,Activity,[2],-28.1%
same,Activity,[3],-20.1%
c1ccc(-c2nc(NCCc3c[nH]c4ccccc34)c3ccccc3n2)cc1,GI50,[4],5.1 µM
same,GI50,[5],3.9 µM
same,GI50,[6],2.5 µM
same,GI50,[7],2.6 µM
same,GI50,[8],2.8 µM
same,GI50,[9],3.2 µM
same,GI50,[10],2.4 µM
same,GI50,[11],2 µM
same,GI50,[12],3.2 µM
same,GI50,[13],2.8 µM
same,inhibition,[1],Active
same,GI50,[14],2.4 µM
same,GI50,[15],3 µM
same,GI50,[16],2.2 µM
same,Activity,[2],-46.7%
same,GI50,[17],4.7 µM
same,GI50,[18],4.6 µM
same,GI50,[19],3 µM
same,GI50,[20],4.2 µM
same,GI50,[21],2.8 µM
same,GI50,[22],2.8 µM
same,GI50,[23],2 µM
same,GI50,[24],2 µM
same,GI50,[25],2 µM
same,GI50,[26],2.9 µM
same,GI50,[27],3 µM
same,GI50,[28],3.1 µM
same,Activity,[29],Active
same,Activity,[3],-35.3%
same,GI50,[30],6.2 µM
same,GI50,[31],2.5 µM
same,GI50,[32],4.4 µM
same,GI50,[33],2.2 µM
same,GI50,[34],2.2 µM
same,GI50,[35],3.2 µM
same,GI50,[36],2.1 µM
same,GI50,[37],2.6 µM
same,GI50,[38],1.9 µM
same,GI50,[39],3.7 µM
same,GI50,[40],3.1 µM
same,GI50,[41],3.6 µM
same,GI50,[42],3.4 µM
same,inhibition,[43],Active
same,GI50,[44],2.3 µM
same,GI50,[45],5.9 µM
